Data from ChEMBL document CHEMBL4138082 (Eur J Med Chem, 2017).

Legend:
PC-3 = test: Antiproliferative activity against human PC3 cells after 72 hrs by MTT assay; assay type: functional, cell-based; conditions: PC-3, 72 h
Outline: (§1)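 MTT assay. Cells were seeded and grown 24 h at 37 °C in 5% CO2, then exposed to compound or left untreated for 72 h. MTT (5 mg/mL stock) was added for 4 h and the formazan dissolved in DMSO. OD was read at 570 nm. IC50 is the concentration giving 50% growth inhibition, reported as mean ± SD of three independent experiments. Vehicle reference was 0.1% DMSO.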

HT-29 = test: Antiproliferative activity against human HT-29 cells after 72 hrs by MTT assay; assay type: functional, cell-based; conditions: HT-29, 72 h; outline: as §1
HepG2 = test: Antiproliferative activity against human HepG2 cells after 72 hrs by MTT assay; assay type: functional, cell-based; conditions: HepG2, 72 h; outline: as §1
[1] = Selectivity index, ratio of IC50 for human L02 cells to IC50 for human HepG2 cells; assay type: toxicity; conditions: L02 cells and HepG2 cells, read-out: Ratio IC50
Outline: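 MTT assay: cells grown 24 h at 37 °C, 5% CO2, then exposed 72 h; MTT (5 mg/mL) added for 4 h, formazan dissolved in DMSO, OD read at 570 nm. Vehicle 0.1% DMSO. Three independent experiments.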

L02 = test: Cytotoxicity against human L02 cells assessed as reduction in cell viability after 72 hrs by MTT assay; assay type: cell-based; conditions: L02, 72 h; outline: as §1
[2] = Drug metabolism in human HepG2 cells assessed as NO release by measuring nitrite formation at 100 uM after 1 hr by Griess assay; assay type: ADME, cell-based; conditions: hepg2, 1 h
Outline: (§2)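 HepG-2 or L-02 cells were exposed to 100 µM of each compound for 60 min and then harvested. Lysates were mixed with Griess reagent for 10 min at 37 °C and absorbance was read at 550 nm. NO release is expressed as nitrite, reported as mean ± SD of three independent experiments.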

[3] = Drug metabolism in human L02 cells assessed as NO release by measuring nitrite formation at 100 uM after 1 hr by Griess assay; assay type: ADME, cell-based; conditions: l02, 1 h; outline: as §2

Row | SMILES | IC50 (PC-3) [nM] | IC50 (HT-29) [nM] | IC50 (HepG2) [nM] | selectivity ratio [1] | IC50 (L02) [nM] | Drug metabolism [2] [µM] | Drug metabolism [3] [µM]
1 | C[C@H]1CCC/C=C/[C@@H]2C[C@H](OC(=O)c3ccccc3C(=O)OCCOc3no[n+]([O-])c3S(=O)(=O)c3ccccc3)C[C@H]2[C@H](O)/C=C/C(=O)O1 | 64 | 280 | 540 | 11 | 5900 |  | 
2 | C[C@H]1CCC/C=C/[C@@H]2C[C@H](OC(=O)CCC(=O)O)C[C@H]2[C@H](O)/C=C/C(=O)O1 | 1600 | 6300 | 1600 | 6 | 9500 |  | 
3 | O=C(O)c1ccccc1C(=O)OCCOc1no[n+]([O-])c1S(=O)(=O)c1ccccc1 | 9900 | > 10000 | > 10000 |  | 37000 |  | 
4 | C[C@H]1CCC/C=C/[C@@H]2C[C@H](O)C[C@H]2[C@H](O)/C=C/C(=O)O1 [BREFELDIN A] | 68 | 160 | 350 |  | < 0.4 |  | 
5 | C[C@H]1CCC/C=C/[C@@H]2C[C@H](O)C[C@H]2[C@H](OC(=O)CCC(=O)OCCCOc2no[n+]([O-])c2S(=O)(=O)c2ccccc2)/C=C/C(=O)O1 | 250 | 790 | 730 | 9 | 6900 |  | 
6 | C[C@H]1CCC/C=C/[C@@H]2C[C@H](OC(=O)CCCC(=O)OCCCOc3no[n+]([O-])c3S(=O)(=O)c3ccccc3)C[C@H]2[C@H](O)/C=C/C(=O)O1 | 160 | 1600 | 750 | 9 | 6700 |  | 
7 | C[C@H]1CCC/C=C/[C@@H]2C[C@H](OC(=O)CCCC(=O)OCCOc3no[n+]([O-])c3S(=O)(=O)c3ccccc3)C[C@H]2[C@H](O)/C=C/C(=O)O1 | 59 | 180 | 820 | 6 | 5100 | 65.2 | 14.6
8 | C[C@H]1CCC/C=C/[C@@H]2C[C@H](O)C[C@H]2[C@H](OC(=O)c2ccccc2C(=O)OCCCOc2no[n+]([O-])c2S(=O)(=O)c2ccccc2)/C=C/C(=O)O1 | 150 | 860 | 620 | 10 | 5900 |  | 
9 | O=C(O)CCCC(=O)OCCCOc1no[n+]([O-])c1S(=O)(=O)c1ccccc1 | 3300 | > 10000 | > 10000 |  | 35000 |  | 
10 | C[C@H]1CCC/C=C/[C@@H]2C[C@H](OC(=O)CCC(=O)OCCOc3no[n+]([O-])c3S(=O)(=O)c3ccccc3)C[C@H]2[C@H](O)/C=C/C(=O)O1 | 140 | 460 | 910 | 6 | 5200 |  | 
11 | C[C@H]1CCC/C=C/[C@@H]2C[C@H](OC(=O)c3ccccc3C(=O)OCCOc3no[n+]([O-])c3S(=O)(=O)c3ccccc3)C[C@H]2[C@H](OC(=O)c2ccccc2C(=O)OCCOc2no[n+]([O-])c2S(=O)(=O)c2ccccc2)/C=C/C(=O)O1 | 130 | 230 | 550 | 11 | 6200 | 89.3 | 20.6
12 | O=C(O)CCC(=O)OCCCOc1no[n+]([O-])c1S(=O)(=O)c1ccccc1 | > 10000 | > 10000 | 6400 | 5 | 29000 |  | 
13 | O=C(O)c1ccccc1C(=O)OCCCOc1no[n+]([O-])c1S(=O)(=O)c1ccccc1 | 4900 | > 10000 | > 10000 |  | 40000 |  | 
14 | C[C@H]1CCC/C=C/[C@@H]2C[C@H](OC(=O)CCC(=O)OCCCOc3no[n+]([O-])c3S(=O)(=O)c3ccccc3)C[C@H]2[C@H](OC(=O)CCC(=O)OCCCOc2no[n+]([O-])c2S(=O)(=O)c2ccccc2)/C=C/C(=O)O1 | 120 | 1200 | 840 | 9 | 7200 |  | 
15 | C[C@H]1CCC/C=C/[C@@H]2C[C@H](OC(=O)c3ccccc3C(=O)OCCCOc3no[n+]([O-])c3S(=O)(=O)c3ccccc3)C[C@H]2[C@H](OC(=O)c2ccccc2C(=O)OCCCOc2no[n+]([O-])c2S(=O)(=O)c2ccccc2)/C=C/C(=O)O1 | 1300 | 4400 | 4000 | 2 | 9800 |  | 
16 | C[C@H]1CCC/C=C/[C@@H]2C[C@H](O)C[C@H]2[C@H](OC(=O)CCC(=O)OCCOc2no[n+]([O-])c2S(=O)(=O)c2ccccc2)/C=C/C(=O)O1 | 120 | 230 | 510 | 10 | 5000 |  | 
17 | C[C@H]1CCC/C=C/[C@@H]2C[C@H](O)C[C@H]2[C@H](OC(=O)c2ccccc2C(=O)OCCOc2no[n+]([O-])c2S(=O)(=O)c2ccccc2)/C=C/C(=O)O1 | 110 | 400 | 820 | 7 | 5700 |  | 
18 | O=c1[nH]cc(F)c(=O)[nH]1 [FLUOROURACIL] |  | 4900 |  |  |  |  | 
19 | C[C@H]1CCC/C=C/[C@@H]2C[C@H](OC(=O)CCC(=O)OCCCOc3no[n+]([O-])c3S(=O)(=O)c3ccccc3)C[C@H]2[C@H](O)/C=C/C(=O)O1 | 730 | 910 | 1300 | 6 | 7800 |  | 
20 | C[C@H]1CCC/C=C/[C@@H]2C[C@H](OC(=O)CCCC(=O)OCCCOc3no[n+]([O-])c3S(=O)(=O)c3ccccc3)C[C@H]2[C@H](OC(=O)CCCC(=O)OCCCOc2no[n+]([O-])c2S(=O)(=O)c2ccccc2)/C=C/C(=O)O1 | 83 | 620 | 380 | 13 | 5100 | 92.3 | 23.4
21 | O=C(O)CCCC(=O)OCCOc1no[n+]([O-])c1S(=O)(=O)c1ccccc1 | 5100 | > 10000 | 4000 | 8 | 32000 |  | 
22 | C[C@H]1CCC/C=C/[C@@H]2C[C@H](O)C[C@H]2[C@H](OC(=O)CCCC(=O)OCCOc2no[n+]([O-])c2S(=O)(=O)c2ccccc2)/C=C/C(=O)O1 | 46 | 280 | 410 | 12 | 5100 | 68.5 | 13.9
23 | C[C@H]1CCC/C=C/[C@@H]2C[C@H](OC(=O)CCC(=O)OCCOc3no[n+]([O-])c3S(=O)(=O)c3ccccc3)C[C@H]2[C@H](OC(=O)CCC(=O)OCCOc2no[n+]([O-])c2S(=O)(=O)c2ccccc2)/C=C/C(=O)O1 | 56 | 220 | 510 | 12 | 5900 | 98.4 | 19.5
24 | O=C(O)CCC(=O)OCCOc1no[n+]([O-])c1S(=O)(=O)c1ccccc1 | 3800 | > 10000 | > 10000 |  | 36000 |  | 
25 | C[C@H]1CCC/C=C/[C@@H]2C[C@H](O)C[C@H]2[C@H](OC(=O)CCCC(=O)OCCCOc2no[n+]([O-])c2S(=O)(=O)c2ccccc2)/C=C/C(=O)O1 | 95 | 5700 | 1800 | 4 | 6700 |  | 
26 | C[C@H]1CCC/C=C/[C@@H]2C[C@H](OC(=O)c3ccccc3C(=O)OCCCOc3no[n+]([O-])c3S(=O)(=O)c3ccccc3)C[C@H]2[C@H](O)/C=C/C(=O)O1 | 95 | 300 | 620 | 9 | 5400 |  | 
